Test results: PMC3748591 (Bioorganic & medicinal chemistry, 2011)

How the values were obtained:
Human SphK1 = Human SphK1 (Homo sapiens, UniProt Q9NYA1); experiment: Sphingosine kinase assay, in vitro inhibition of SphK1; format: biochemical; conditions: initial screen at 100 μM inhibitor
mouse SphK2 = target: T1, mouse SphK2 (Mus musculus, UniProt Q9JIA7); experiment: Sphingosine kinase assay, in vitro inhibition of SphK2; format: biochemical; conditions: initial screen at 100 μM inhibitor
T1 sequence (Q9JIA7 1-617): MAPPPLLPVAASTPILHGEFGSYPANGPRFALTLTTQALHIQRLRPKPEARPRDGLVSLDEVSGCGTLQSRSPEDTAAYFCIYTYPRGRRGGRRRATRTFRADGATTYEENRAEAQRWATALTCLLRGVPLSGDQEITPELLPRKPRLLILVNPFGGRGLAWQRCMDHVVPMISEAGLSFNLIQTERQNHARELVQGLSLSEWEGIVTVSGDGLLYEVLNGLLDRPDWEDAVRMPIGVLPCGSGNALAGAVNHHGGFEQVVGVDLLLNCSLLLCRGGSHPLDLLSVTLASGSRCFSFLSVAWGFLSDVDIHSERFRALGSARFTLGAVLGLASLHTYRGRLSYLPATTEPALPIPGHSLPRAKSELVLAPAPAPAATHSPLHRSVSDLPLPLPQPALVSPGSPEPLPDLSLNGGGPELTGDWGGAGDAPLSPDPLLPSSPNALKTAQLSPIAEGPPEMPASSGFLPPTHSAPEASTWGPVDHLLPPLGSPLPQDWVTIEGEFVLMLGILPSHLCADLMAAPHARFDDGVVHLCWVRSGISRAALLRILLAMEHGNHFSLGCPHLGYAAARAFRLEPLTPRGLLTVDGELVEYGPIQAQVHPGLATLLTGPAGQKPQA

SphK2 = target: T2, SphK2 (Homo sapiens, UniProt Q9NRA0); experiment: FTY720 phosphorylation in intact U937 cells; format: cell-based; conditions: U937 cells exposed to FTY720 and 10 μM inhibitor, 2 h; cell pellet, LC/MS
T2 sequence (Q9NRA0 1-654): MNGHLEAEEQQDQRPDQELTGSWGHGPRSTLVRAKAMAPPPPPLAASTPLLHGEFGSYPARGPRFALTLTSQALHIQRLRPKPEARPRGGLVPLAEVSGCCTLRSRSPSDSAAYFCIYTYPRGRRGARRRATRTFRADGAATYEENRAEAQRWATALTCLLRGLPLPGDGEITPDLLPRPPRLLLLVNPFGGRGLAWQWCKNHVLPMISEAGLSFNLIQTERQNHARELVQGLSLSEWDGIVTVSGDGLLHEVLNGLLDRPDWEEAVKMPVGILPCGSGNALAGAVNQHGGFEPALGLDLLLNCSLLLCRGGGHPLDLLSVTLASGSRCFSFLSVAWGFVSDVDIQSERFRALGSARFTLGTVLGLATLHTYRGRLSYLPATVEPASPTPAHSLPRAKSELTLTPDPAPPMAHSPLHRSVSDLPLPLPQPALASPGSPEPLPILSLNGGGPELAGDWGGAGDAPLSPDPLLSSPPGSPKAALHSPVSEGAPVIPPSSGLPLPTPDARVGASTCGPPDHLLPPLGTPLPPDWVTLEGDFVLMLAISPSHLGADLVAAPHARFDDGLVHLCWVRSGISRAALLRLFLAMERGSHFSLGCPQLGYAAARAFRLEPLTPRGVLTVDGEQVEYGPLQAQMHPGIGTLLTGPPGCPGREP
In short: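 Cultured U937 cells were given exogenous FTY720 plus 10 μM test compound for 2 h, then pelleted by centrifugation. Pellet FTY720 and FTY720-P were measured by LC/ESI-MS/MS: C18 reverse phase, water/methanol/formic acid gradient, 1 mL/min. MRM was 308.4→255.1 and 388.4→255.1, with C17S1P and C17-sphingosine as internal standards, quantified by peak area. Results are moles per million cells, means ± SD of three independent experiments, unpaired two-tailed t-test.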

U937 cells = experiment: S1P levels in U937 cells; format: cell-based, human; conditions: LC/MS, data not shown
[1] = test system: Akt and ERK phosphorylation; experiment: Akt/ERK phosphorylation in U937 cells; format: cell-based, human; conditions: different concentrations, 16 h (legend: 24 h), Western blot
In short: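 U937 cells pretreated with test compound at a range of concentrations for 24 h (legend; the methods say times "usually 2 h"). Cells were washed in PBS, Dounce-lysed, and equal protein run on 10% SDS–PAGE, then transferred to nitrocellulose. Blots were blocked in 5% milk/TBS pH 7.4 with 0.1% Tween 20, probed 1 h with anti-ERK, p-ERK, Akt, p-Akt and β-actin (1:1000), then HRP anti-IgG (1:2000), with chemiluminescent detection. PD098059 (10 μM) served as ERK positive control.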

Sequence of Human SphK1 (Q9NYA1 whole entry): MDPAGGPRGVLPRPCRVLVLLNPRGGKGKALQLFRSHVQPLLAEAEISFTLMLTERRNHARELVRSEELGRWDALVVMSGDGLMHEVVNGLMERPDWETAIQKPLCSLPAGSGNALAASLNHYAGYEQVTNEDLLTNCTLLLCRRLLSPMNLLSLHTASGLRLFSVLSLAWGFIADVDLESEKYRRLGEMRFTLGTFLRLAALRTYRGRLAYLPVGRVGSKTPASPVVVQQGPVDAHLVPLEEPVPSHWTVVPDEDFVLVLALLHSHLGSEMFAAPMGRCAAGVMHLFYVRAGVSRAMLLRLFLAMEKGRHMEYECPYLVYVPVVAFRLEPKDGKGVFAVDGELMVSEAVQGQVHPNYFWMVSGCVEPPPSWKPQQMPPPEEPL

Structure (SMILES): CCCCCCCCc1ccc(C2CCC(=CC(=O)OC)CC2)cc1 (centres unmarked) [Compound 5, Methyl 2-(4-(4-octylphenyl)cyclohexylidene)acetate]
- inhibition of SphK1, result in words (Human SphK1): inactive against SphK1
- inhibition of SphK2, result in words (mouse SphK2): did not cross the 50% threshold

Structure (SMILES): CCCCCCCCc1ccc(C2CCC(=CCO)CC2)cc1 (centres unmarked) [Compound 6, 2-(4-(4-Octylphenyl)cyclohexylidene)ethanol]
- inhibition of SphK1, result in words (Human SphK1): inactive against SphK1
- inhibition of SphK2, result in words (mouse SphK2): did not cross the 50% threshold

Structure (SMILES): CCCCCCCCc1ccc(C2CCC(O)(C[N+](=O)[O-])CC2)cc1 (centres unmarked) [Compound 7, 1-(Nitromethyl)-4-(4-octylphenyl)cyclohexanol]
- inhibition of SphK1, result in words (Human SphK1): inactive against SphK1
- inhibition of SphK2, result in words (mouse SphK2): did not cross the 50% threshold

Structure (SMILES): CCCCCCCCc1ccc(C2CCC(=NO)CC2)cc1 (centres unmarked) [Compound 8, 4-(4-Octylphenyl)cyclohexanone oxime]
- inhibition of SphK1, result in words (Human SphK1): inactive against SphK1
- inhibition of SphK2, result in words (mouse SphK2): did not cross the 50% threshold

Structure (SMILES): CCCCCCCCc1ccc([C@H]2CC[C@H](O)CC2)cc1 [Compound 9, (1r,4r)-4-(4-Octylphenyl)cyclohexanol]
- inhibition of SphK1, result in words (Human SphK1): inactive against SphK1
- inhibition of SphK2, result in words (mouse SphK2): did not cross the 50% threshold

Structure (SMILES): CCCCCCCCc1ccc([C@H]2CC[C@H]([N+](C)(C)C)CC2)cc1.[I-] [trans-12a, (1r,4r)-N,N,N-trimethyl-4-(4-octylphenyl)cyclohexanaminium iodide]
- accumulation of FTY720 in cells (SphK2): exaggerated the accumulation
- production of FTY720-P (SphK2): significantly suppressed
- S1P levels (U937 cells): no change
- Akt phosphorylation [1]: dose-dependent decrease
- ERK phosphorylation [1]: quantitatively inhibited

Structure (SMILES): CCCCCCCCc1ccc([C@H]2CC[C@H]([N+](C)(C)CCC)CC2)cc1.[I-] [trans-12b, (1r,4r)-N,N-Dimethyl-4-(4-octylphenyl)-N-propylcyclohexanaminium iodide]
- accumulation of FTY720 in cells (SphK2): exaggerated the accumulation
- production of FTY720-P (SphK2): significantly suppressed
- S1P levels (U937 cells): no change
- Akt phosphorylation [1]: complete disappearance of p-Akt band
- ERK phosphorylation [1]: quantitatively inhibited
